Source: PubChem BioAssay
Hits are enriched below; roughly 1.5% of the tested compounds scored in any of these assays.
Cneo AK release: Cryptococcus neoformans cell lysis inducers, primary screen, AK release luminescence, single concentration; C. neoformans lysis, adenylate kinase release luminescence, 4 h; normalised: neutral wells 0, clomiphene wells 100; hit rate 0.2% among 360,000; lysis activity, % at 15 µM;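 active = mean lysis activity across replicates of at least 80%, whatever share of replicates individually reach that level; inactive = mean lysis activity below 80%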
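Material: C. neoformans cells; Schedule: 4 h static compound exposure, 37 °C, read 1 h post-reagent; Measured by: adenylate kinase release luminescence; Read-out: signal increase indicating cell lysis; Controls: Clomiphene as positive lysis control.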
Statin myotox sup: suppressors of statin myotoxicity in C2C12 myotubes, primary screen, cell-based, single point, plate reader; AID 602340, 2012; C2C12 myotubes + simvastatin, ATP luminescence, 48 h; scaled: DMSO 0, geranylgeraniol control 100; rescue of ATP level, % at 7.49 µM; hit rate 0.78% among 330,000;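 active = mean ATP rescue above about 67%, or every replicate alone reaching that limit, limit read from the data, passing the limit was not always enough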;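 also: myotubes were challenged with 10 µM simvastatin during compound exposure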
Mot1-301 SUMO: yeast Mot1-301 growth rescue at high temperature, primary screen, SUMOylation pathway inhibitor project, S. cerevisiae, ATP luminescence, 38.5C | hit rate 1% among 320,000 | growth rescue, % at 18.8 µM | S. cerevisiae Mot1-301 growth rescue; percent above DMSO median, 100 means doubled;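 active = every valid replicate shows activation above 250% relative to neutral control wells; inactive = the rest, any valid replicate at or below 250%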
Hits are given with their value; 0 = inactive; - = not tested or not shown.

SMILES | Cneo AK release | Statin myotox sup | Mot1-301 SUMO
COCC(=O)Nc1ccc2c(c1)C(=O)N(C)[C@@H]1CC[C@@H](CC(=O)NC3Cc4ccccc4C3)O[C@@H]1CO2 | 0 | 0 | -
CCCc1nccn1S(=O)(=O)c1cc(OC)ccc1OC | 0 | 0 | -
O=C(Nc1ccc2c(c1)[C@H]1C[C@@H](CC(=O)N3CCc4ccccc4C3)O[C@@H](CO)[C@H]1O2)C1CCOCC1 | 0 | 0 | -
CCC(CC)C(=O)NC12CC3CC(CC(C3)C1)C2 | 0 | 89 | 0
CC(C)NC(=O)N(C)C[C@H]1OCCCC[C@H](C)Oc2ccc(NC(=O)c3ccccc3)cc2C(=O)N([C@@H](C)CO)C[C@H]1C | 0 | - | -
CN(C)S(=O)(=O)c1ccc(S(=O)(=O)N(CC(=O)Nc2ccccc2)CC2CCCO2)cc1 (centres undefined) | 0 | 85 | 0
CCOC(=O)Cn1c(=O)cc(C)c2ccccc21 | - | - | 0
CCCC1CC(CCc2ccccc2)OS(=O)(=O)N1 (centres undefined) | 0 | 95 | 0
Cc1ccc(NC(=O)c2ccccc2N(C)S(C)(=O)=O)cc1C | 0 | 106 | 0
Cc1ccc(C(C(=O)NC2CCCC2)N(C(=O)Cc2cccs2)c2ccc3c(c2)OCCO3)cc1 (centres undefined) | 0 | 106 | 0
O=C(NC1CCCC1)C(c1ccc(F)cc1)N(C(=O)Cc1cccs1)c1ccc2c(c1)OCCO2 (centres undefined) | 0 | 0 | 0
C[C@@H]1CN([C@H](C)CO)C(=O)c2cc(NC(=O)Cc3ccccc3)ccc2O[C@@H]1CN(C)Cc1ccc(Oc2ccccc2)cc1 | 0 | 0 | -
CCCNC(=O)C[C@H]1CC[C@@H]2[C@H](COC[C@@H](O)CN2C(=O)Nc2ccc3c(c2)OCO3)O1 | 0 | 0 | -
Cc1cccc(NC(=O)c2onc3c2CCCC3)c1C | 0 | 73 | 0
C[C@@H]1CCCCO[C@H](CN(C)Cc2ccc(C(=O)O)cc2)[C@@H](C)CN([C@@H](C)CO)C(=O)c2cc(NC(=O)Nc3ccc4c(c3)OCO4)ccc2O1 | 0 | - | -
CCOC(=O)CCCNC(=O)CN1CCC(c2nc3ccccc3s2)CC1 | 0 | 0 | 0
COc1ccc(NC(=O)Nc2ccc3c(c2)C(=O)N([C@@H](C)CO)C[C@H](C)[C@H](CN(C)C(=O)C2CCCCC2)OCCCC[C@H](C)O3)cc1 | 0 | 79.0 | -
CCC(C)(NC(=O)c1ccccn1)C(=O)NC1CCCC1 (centres undefined) | - | - | 0
CC(C)NC(=O)N(C)C[C@@H]1OCCCC[C@H](C)Oc2ccc(NC(=O)Cc3ccccc3)cc2C(=O)N([C@H](C)CO)C[C@H]1C | 101 | - | -
CN(C)CCOC(c1ccccc1)c1ccccc1 | 0 | 0 | 0
C[C@H](CO)N1C[C@H](C)[C@@H](CN(C)Cc2ccc(Cl)c(Cl)c2)Oc2ccc(NS(=O)(=O)c3cn(C)cn3)cc2CC1=O | 0 | 165.5 | -
O=C(CSCc1ccc(Cl)cc1)N1CCOCC1 | - | 0 | 0
O=C(c1cc(-c2ccccc2)nc2ccccc12)N1CCOCC1 | 0 | 0 | 0
O=C(Cc1ccccc1)NCC(=O)N/N=C/c1ccc([N+](=O)[O-])s1 | 0 | 163 | 0
CCn1c(=O)c(C(C)=O)c(O)c2ccccc21 | 0 | 0 | 0
SMILES | Cneo AK release | Statin myotox sup | Mot1-301 SUMO
O=C(CN(CC1CCCO1)S(=O)(=O)c1ccc(S(=O)(=O)NCC2CCCO2)cc1)Nc1ccccc1 (centres undefined) | 0 | 0 | 0
COc1ccccc1NC(=O)C1=C(C)NC(=O)NC1c1ccccc1[N+](=O)[O-] (centres undefined) | - | - | 0
CN1CCc2c(sc(N)c2C(=O)c2ccc(Cl)cc2)C1 | 164.3 | 0 | 0
C/C(N)=C(/C#N)C(=O)CSc1nnc(C)n1-c1ccccc1 | - | - | 0
CCCCCC1C/C(=N\O)C=C(C)C1C(=O)OC (centres undefined) | 0 | - | 308.9
CCC(=O)Nc1ccc2c(c1)C(=O)N(C)[C@H]1CC[C@H](CC(=O)NCCc3ccccc3)O[C@@H]1CO2 | 0 | 0 | -
COc1cc(C)c(S(=O)(=O)n2ccc(C)n2)cc1C | 0 | 112.7 | 0
CCc1ccc(C(=O)NC(=S)NCc2cccnc2)cc1 | 87 | - | 0
COC(=O)NC(=C(Cl)Cl)S(=O)(=O)c1ccccc1 | 0 | 147.3 | 0
C[C@@H]1CN([C@H](C)CO)C(=O)c2cc(NC(=O)C3CC3)ccc2O[C@@H]1CN(C)CC1CCCCC1 | 0 | 0 | -
COc1ccc(NC(=O)N(C)C[C@@H]2Oc3ccc(NC(=O)Cc4cn(C)c5ccccc45)cc3CC(=O)N([C@@H](C)CO)C[C@@H]2C)cc1 | 0 | 0 | -
C[C@@H]1CN([C@H](C)CO)C(=O)c2cc(-c3ccccc3)cnc2O[C@@H]1CN(C)C(=O)c1ccccc1F | 0 | 0 | -
Cc1noc(C)c1NC(=O)Nc1ccc2c(c1)C(=O)N([C@H](C)CO)C[C@H](C)[C@H](CN(C)CC1CCCCC1)O2 | 93 | 0 | -
CC(C)NC(=O)N(C)C[C@@H]1OCCCC[C@@H](C)Oc2ccc(NC(=O)Nc3ccc(F)cc3)cc2C(=O)N([C@@H](C)CO)C[C@H]1C | 0 | - | -
CCOc1ccccc1CN1CCNC(=O)C1CC(=O)NCc1cc(C)n(C)n1 (centres undefined) | 0 | 0 | 0
O=C(Nc1ccccc1F)NC1CCN(Cc2nnnn2Cc2ccc(F)cc2)CC1 | 0 | 0 | 0
C[C@@H]1CCCCO[C@@H](CN(C)S(=O)(=O)c2cn(C)cn2)[C@H](C)CN([C@@H](C)CO)C(=O)c2cc(NS(=O)(=O)c3cn(C)cn3)ccc2O1 | 0 | - | -
CO[C@@H]1CN(C)C(=O)c2ccc(NC(=O)NC3CCCCC3)cc2OC[C@@H](C)N(CC2CC2)C[C@H]1C | 0 | 0 | -
CC(C)c1cn(CC[C@H]2CC[C@@H](NC(=O)Nc3cc(Cl)cc(Cl)c3)[C@@H](CO)O2)nn1 | 0 | 0 | -
O=C(C[C@@H]1CC[C@@H](NC(=O)Nc2cccc(F)c2)[C@H](CO)O1)NCC1CCCCC1 | 0 | 0 | -
C[C@H](CO)N1C[C@H](C)[C@H](CN(C)Cc2ccc(C(=O)O)cc2)Oc2ncc(C#CCN(C)C)cc2C1=O | 0 | 0 | -
C[C@@H]1CCCCO[C@H](CN(C)C(=O)c2ccccc2)[C@@H](C)CN([C@H](C)CO)C(=O)c2cc(NC(=O)CCCN(C)C)ccc2O1 | 0 | 0 | -
COCCNC(=O)C[C@@H]1CC[C@H]2[C@H](COc3ccc(NC(C)=O)cc3C(=O)N2C)O1 | 0 | 0 | -
C[C@@H]1CN([C@H](C)CO)C(=O)c2cc(NC(=O)Cc3ccccc3)ccc2O[C@@H](C)CCCCO[C@H]1CN(C)Cc1ccc(C(F)(F)F)cc1 | 0 | 0 | -
COC(=O)Nc1ccc(S(=O)(=O)N2CCC(C(=O)NC3CCCCC3)CC2)cc1 | 0 | - | 308.4
C[C@@H]1CN([C@@H](C)CO)C(=O)c2cc(NC(=O)C3CC3)ccc2O[C@H]1CN(C)CC1CCCCC1 | 100 | 0 | -
CC(C)NC(=O)N(C)C[C@@H]1OCCCC[C@@H](C)Oc2ccc(NC(=O)c3ccccc3)cc2C(=O)N([C@H](C)CO)C[C@@H]1C | 111 | - | -
CCOC(=O)c1cnc(-c2ccccc2)[nH]c1=O | 0 | 0 | 320
CC(C)C[C@H](NC(=O)c1nc[nH]c1C(=O)NCCCCCNC(=O)OC(C)(C)C)C(=O)OCc1ccccc1 | 0 | 0 | 0
